Yeast lifespan up: extends the lifespan of yeast. S. cerevisiae growth with nicotinamide, OD615; deaD strain in restrictive glucose medium. 130,000 tested, 0.68% active. AID 775. inhibition of the nicotinamide effect, % at 10 µM;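 active = inhibition above a set limit, placed 3 SD over the median of all compounds, cut at about 26% in these data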
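Assay system: engineered S. cerevisiae DeaD replicative-lifespan strain, galactose-grown log-phase cells; Buffer or medium: CSMM-D glucose medium, restrictive; Probe or stimulus: nicotinamide 1.5 mM; Compound: single dose 10 µM compound, 0.25% DMSO; Schedule: 4 h preincubation then 48 h treatment at 30 °C; Technique: OD615 measurement.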
WT yeast gro inh: growth inhibition of WT yeast, mitochondrial fusion screen; inhibition, % at 10 µM; mitochondrial fusion phenotypic screen, WT strain; 190,000 tested, 2.1% active; in the data active = inhibition above about 58%; tested in S. cerevisiae
Measles CPE: protection of cells from measles virus; Measles virus-infected cells, CPE protection, absorbance; protection (pct of control), % at 4 µM; 140,000 tested, 1.5% active; AID 841; in the data active = protection mostly above about 24%, no sharp cut-off; inactive = mostly below about 26%
Yeast growth inh: reduces growth of yeast BB579 in restrictive medium | S. cerevisiae BB579 growth, OD615, 48 h | AID 804 | inhibition, % at 10 µM | 140,000 tested, 0.51% active;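 active = inhibition above a set limit, 3 SD over the mean compound inhibition, cut at about 44% in these data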
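Test system: DeaD yeast strain BB579 / Buffer or medium: restrictive glucose-based CSMM-D medium / Doses: single 10 µM dose / Schedule: 4 h cell preincubation, 48 h compound exposure, 30 °C humidified / Technique: culture absorbance at 615 nm / Controls: amphotericin B positive control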
DAT uptake mod: changed human dopamine transporter uptake under cocaine IC80; Q01959; LLC-PK1 hDAT cells, [14C]-dopamine uptake with cocaine IC80; actives deviate in either direction; B-score at 10 µM; 110,000 tested, 1.3% active; AID 449768;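 active = Z score or B-score, a plate-position-corrected score, falls beyond the plate's 99.7% confidence bounds, in either direction; inactive = both scores lie inside the 99.7% bounds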
Target sequence (Q01959 whole entry, looked up): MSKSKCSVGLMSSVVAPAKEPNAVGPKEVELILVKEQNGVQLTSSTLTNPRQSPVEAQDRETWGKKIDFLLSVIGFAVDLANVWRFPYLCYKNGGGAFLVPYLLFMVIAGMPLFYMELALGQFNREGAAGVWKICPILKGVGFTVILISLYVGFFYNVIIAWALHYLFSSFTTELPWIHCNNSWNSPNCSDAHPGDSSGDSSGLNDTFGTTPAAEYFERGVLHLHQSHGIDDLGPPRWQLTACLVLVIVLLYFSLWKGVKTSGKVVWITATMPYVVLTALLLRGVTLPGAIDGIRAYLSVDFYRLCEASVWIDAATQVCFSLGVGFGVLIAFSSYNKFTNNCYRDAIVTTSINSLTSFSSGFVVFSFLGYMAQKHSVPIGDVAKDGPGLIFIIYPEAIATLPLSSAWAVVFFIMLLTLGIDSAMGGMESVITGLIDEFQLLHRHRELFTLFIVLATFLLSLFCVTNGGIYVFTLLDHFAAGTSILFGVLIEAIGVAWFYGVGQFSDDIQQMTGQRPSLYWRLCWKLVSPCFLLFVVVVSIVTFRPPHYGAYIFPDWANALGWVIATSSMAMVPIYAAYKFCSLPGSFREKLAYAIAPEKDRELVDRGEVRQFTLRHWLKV
RAM network inh: inhibitors of the yeast RAM network; 190,000 tested, 1.8% active; inhibition, % at 50 µM; S. cerevisiae dse1pr::URA3 reporter, 5-FOA growth OD615, 2 d; analog-sensitive cbk1-as2 kinase mutant strain;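 active = inhibition above a set limit, 3 SD over mean compound inhibition, cut at about 8.4% in these data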;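 also: inhibition rescues growth on 5-FOA so higher OD means more RAM inhibition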
A number is an active result; n = inactive; x = no result shown. A selection: hits, their analogues and other compounds. The true share with any hit is near 6.1%.

SMILES	Yeast lifespan up	WT yeast gro inh	Measles CPE	Yeast growth inh	DAT uptake mod	RAM network inh
Cc1cccc2cc(CN(Cc3nnnn3Cc3ccco3)C3CCCC3)c3nnnn3c12	n	n	n	n	-7.4	n
O=[N+]([O-])c1cccc(-c2csc(N/N=C/c3cccc(O)c3)n2)c1	x	84	x	x	x	n
CCc1nnc(NC(=O)CSc2nnc(-c3ccccc3NC(=O)c3ccccc3)o2)s1	n	n	n	n	n	n
CCC(C)(C)c1ccc(OCCCC[n+]2ccccc2)c(C(C)(C)CC)c1	x	93	x	x	x	n
CCOC(=O)Nc1sc2c(c1C(=O)OCC)CCC2	n	n	n	n	n	n
C=CCn1c(SCc2csc(-c3ccc(C)cc3)n2)nnc1-c1ccccc1OC	n	81	n	n	x	n
O=C(O)C1CCCCC1C(=O)NCc1ccc2c(c1)OCO2 (stereo unspecified)	x	n	x	x	x	n
CN1CC(c2ccccc2Cl)C2(COc3ccccc3C2=O)C12C(=O)Nc1ccccc12 (stereo unspecified)	n	59.0	n	n	n	n
Cc1ccn2cc(CNS(=O)(=O)c3ccc(Cl)s3)nc2c1	n	n	29	n	n	n
COc1ccc(NC(=O)CN(c2ccc(C)cc2)S(=O)(=O)c2c(C)nn(C)c2C)cc1OC	n	n	n	n	n	n
O=C(O)c1cccc(NC(=O)c2ccc(Cl)c(S(=O)(=O)N3CCCCCC3)c2)c1	x	n	x	x	x	9.7
CC(NC(=O)c1ccc(F)cc1)c1ccccc1 (stereo unspecified)	n	n	37.6	n	n	n
COC(=O)CSc1nc2ccc(NC(=O)c3ccccc3C(=O)N3CCOCC3)cc2s1	n	n	n	n	x	9.1
CC(C)c1ccccc1NC(=O)COC(=O)COc1ccccc1[N+](=O)[O-]	x	n	x	x	x	n
O=C(CN1CCN(c2ccccn2)CC1)N1c2ccccc2Sc2ccc(C(F)(F)F)cc21	n	66.4	n	n	n	n
O=c1c2ccccc2sn1-c1cc(S(=O)(=O)N2CCOCC2)ccc1N1CCOCC1	n	n	n	n	n	9.2
O=C(C1=C[C@H](c2ccccc2)C[C@H](OCc2ccc(CO)cc2)O1)N1CCN(Cc2ccc3c(c2)OCO3)CC1	x	n	x	x	n	n
COc1ccc(-n2nnnc2/C=C\Nc2ccccc2C(=O)c2ccccc2)cc1	n	n	31	n	n	n
COc1nc2ccccc2nc1OC	x	n	x	x	x	n
O=C(CSc1ccccc1C(=O)O)NCC1CCCCC1	x	n	x	x	x	n
O=C(/C=C/c1ccccc1)N1CCC(N2CCC(C(=O)N3CCOCC3)CC2)CC1	x	n	x	x	x	n
COc1ccc(-c2cc(C(F)(F)F)nc(NCc3ccco3)n2)cc1OC	n	n	n	n	n	n
CC(C)COC(=O)c1cccc2c1-c1ccccc1/C2=N\O	x	62.0	n	n	x	n
Cc1ccc(CNc2nc3ccccc3n3nnnc23)cc1	n	n	n	n	n	n
CCC(CC)c1nnc(NC(=O)c2ccc3ccccc3n2)s1	n	61	n	n	n	n
SMILES	Yeast lifespan up	WT yeast gro inh	Measles CPE	Yeast growth inh	DAT uptake mod	RAM network inh
COc1ccc(C2/C=C\CN(Cc3ccc(N(C)C)cc3)CC(=O)N2Cc2ccc(F)cc2)cc1 (stereo unspecified)	x	x	x	x	n	x
O=C(Nc1ccn(Cc2ccccc2F)n1)c1ccc(COc2cccc(Br)c2)cc1	n	n	n	n	n	11
CCCCOC(=O)c1ccc(NC(=O)CSC2=Nc3ccccc3C3CC=NN23)cc1 (stereo unspecified)	n	n	n	n	n	8.4
N#Cc1ccccc1Cn1c(=O)n(C2CCCC2)c(=O)c2ccccc21	n	n	n	n	n	n
CCCCCn1c(=O)[nH]c2cc(C(=O)NCCN3CCOCC3)ccc2c1=O	x	n	x	x	x	x
CCN(CC)C(=O)C(C)OC(=O)c1ccc(O)cc1 (stereo unspecified)	n	n	n	n	n	n
CCN(CC)CCNC(=O)CCCCn1c(=S)[nH]c2c([nH]c3ccc(OC)cc32)c1=O	n	n	n	n	2.6	n
Cc1ccc(-c2nc(CSc3nc4ccccc4c(=O)n3CCO)cs2)cc1	n	60	n	n	x	n
CCOC(=O)C1(Cc2ccccc2Cl)CCN(C(=O)CCn2ccnc2C)CC1	x	n	x	x	x	n
Cc1ccc(OCC(=O)NC(=S)Nc2ccc(Br)cn2)cc1C	x	n	x	x	x	9.5
O=C(O)c1cccc(N/N=C/C2=C(Cl)c3cc(Cl)ccc3SC2)c1	x	93.8	x	x	x	n
COc1cc(/C=C/C(=O)c2c(O)cc(C)oc2=O)cc(OC)c1O	55.7	n	n	n	n	n

Bioassay records (PubChem)
